By MIC is commonly meant the lowest concentration that inhibits growth of the organism. Higher therefore signals a less susceptible organism. Broadly, the IC50 is the concentration at which inhibition is half-maximal.

Values after ≈ are worked out from the molar mass of the structure shown. Where only a bound is given, the exact number is not on record here.

This is an account of results in ChEMBL document CHEMBL1151163, “New chromanone acids with antibacterial activity from Calophyllum brasiliense” (J Nat Prod, 2004).

Assay [1] relates to Staphylococcus epidermidis. Description: Antimicrobial activity against Staphylococcus epidermidis ATCC 12228 by doubling dilution method. It counts as functional. In short, it runs like this:
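Twofold serial (doubling) dilution susceptibility test following a previously published protocol, with chloramphenicol as the positive control.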

The test system of the next assay is KB. The assay is described as follows: Cytotoxicity against human KB cells. It counts as functional, cell-based. The gist of the method:
(§1)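 Cytotoxicity followed previously published protocols. KB cells (HeLa-derived, ATCC CCL 17) used podophyllotoxin as the positive control. Jurkat T helper cells (ATCC TIB 152) used helenalin. Myosarcoma cells used aculeatin A.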

A further assay has as its system Jurkat. The assay is described as follows: Cytotoxicity against human Jurkat T cells. The format is functional, cell-based. The gist of the method: as §1
Assay [2] is described as follows: Cytotoxicity against Myosarcoma cells. It counts as functional, cell-based. In short, it runs like this:
as §1

Compound `C=C(C)[C@@H]1C[C@@H](CC2(CC=C(C)C)C(=O)C3=C(O)[C@@H](C)[C@@H](C)OC3=C(C(CC(=O)O)c3ccccc3)C2=O)C1(C)C` (relative stereo) [BRASILIENSOPHYLLIC ACID A] gave a minimal inhibitory concentration (MIC) in assay [1] of 16 µg/mL (≈ 28.5 µM). The half-maximal inhibitory concentration (IC50) (in the assay with KB; in the assay on Jurkat; in assay [2]) was more than 20 µg/mL throughout.

With `C=C(C)[C@@H]1C[C@@H](CC2(CC=C(C)C)C(=O)C(C(CC(=O)O)c3ccccc3)=C3O[C@H](C)[C@@H](C)C(=O)C3=C2O)C1(C)C` (relative stereo) [BRASILIENSOPHYLLIC ACID B], it took 16 µg/mL (≈ 28.5 µM) to inhibit growth in assay [1] (MIC). Besides, the 50% inhibitory concentration (IC50) (in the assay with KB; with Jurkat; in assay [2]) was more than 20 µg/mL each time.

In turn, `C=C(C)[C@@H]1C[C@@H](CC2(CC=C(C)C)C(=O)C3=C(O)[C@@H](C)[C@H](C)OC3=C(C(CC(=O)O)c3ccccc3)C2=O)C1(C)C` (relative stereo) [ISOBRASILIENSOPHYLLIC ACID A] showed an MIC in assay [1] of 16 µg/mL (≈ 28.5 µM). For the same compound, the 50% inhibitory concentration (IC50) (in the assay with KB; in the assay with Jurkat; in assay [2]) was more than 20 µg/mL each time.

The compound `C=C(C)[C@@H]1C[C@@H](CC2(CC=C(C)C)C(=O)C(C(CC(=O)O)c3ccccc3)=C3O[C@@H](C)[C@@H](C)C(=O)C3=C2O)C1(C)C` (relative stereo) [ISOBRASILIENSOPHYLLIC ACID B] had a minimum inhibitory concentration (MIC) in assay [1] of 16 µg/mL (≈ 28.5 µM). Further, the IC50 (with KB; in the assay with Jurkat; in assay [2]) was more than 20 µg/mL throughout.

Compound `CCCCCCCCCCCCC[C@@H]1C[C@@H](O)C[C@]2(CCC3(C=CC(=O)C=C3)O2)O1` [ACULEATIN A] had an IC50 in assay [2] of 0.3 µg/mL (≈ 0.717 µM).

Compound `O=C(N[C@H](CO)[C@H](O)c1ccc([N+](=O)[O-])cc1)C(Cl)Cl` [CHLORAMPHENICOL] registered an MIC in assay [1] of 4 µg/mL (≈ 12.4 µM).

`C=C1C(=O)O[C@@H]2C[C@@H](C)[C@@H]3C=CC(=O)[C@@]3(C)[C@@H](O)[C@H]12` [HELENALIN] registered a concentration for half-maximal inhibition (IC50) in the assay on Jurkat of 0.03 µg/mL (≈ 0.114 µM).

`COc1cc([C@@H]2c3cc4c(cc3[C@H](O)[C@H]3COC(=O)[C@H]23)OCO4)cc(OC)c1OC` [PODOFILOX]: the concentration for half-maximal inhibition (IC50) in the assay with KB was determined as 0.005 µg/mL (≈ 0.0121 µM).
